In assay [1] the target is T1, M-phase inducer phosphatase 3 (Homo sapiens, UniProt P30307).
T1 sequence (P30307 whole entry): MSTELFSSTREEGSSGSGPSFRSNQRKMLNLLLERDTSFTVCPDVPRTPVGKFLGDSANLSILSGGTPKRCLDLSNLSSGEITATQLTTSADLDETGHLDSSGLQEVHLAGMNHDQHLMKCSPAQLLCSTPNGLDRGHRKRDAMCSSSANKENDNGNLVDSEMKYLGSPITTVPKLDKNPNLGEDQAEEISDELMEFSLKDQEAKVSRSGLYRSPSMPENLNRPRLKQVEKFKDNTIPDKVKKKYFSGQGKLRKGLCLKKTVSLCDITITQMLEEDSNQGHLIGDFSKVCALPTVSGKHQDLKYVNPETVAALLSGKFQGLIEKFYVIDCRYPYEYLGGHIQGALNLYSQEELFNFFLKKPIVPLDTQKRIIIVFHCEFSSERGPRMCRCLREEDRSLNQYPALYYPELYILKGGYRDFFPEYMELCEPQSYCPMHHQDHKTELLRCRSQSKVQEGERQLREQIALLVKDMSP
As to the kind of experiment: Inhibitory activity against recombinant CDC25C. The essentials: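 Recombinant maltose binding protein (MBP)-CDC25C fusion enzyme, with 3-O-methylfluorescein phosphate (OMFP) as substrate. IC50 given as mean ± SEM from at least two, usually three, independent experiments.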

A further assay deals with MIA PaCa-2. As to the kind of experiment: Antiproliferative activity against human pancreatic carcinoma Mia PaCa2 cell line by colorimetric assay. The class given is functional, cell-based. An outline of the steps:
(§1)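 WST1 tetrazolium salt cleavage by mitochondrial dehydrogenases in viable cells, colorimetric read-out. IC50 given as mean ± SEM from at least two experiments, with four or eight determinations per tested concentration.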

The test system of the next assay is DU-145. Put plainly: Antiproliferative activity against human androgen-independent prostate carcinoma DU145 cell line by colorimetric assay. The class given is functional, cell-based. An outline of the steps:
as §1

These results are taken from ChEMBL document CHEMBL1148551, “Synthesis and biological evaluation of novel heterocyclic quinones as inhibitors of the dual specificity protein phosphatase CDC25C” (Bioorg Med Chem Lett, 2006).

As usually defined, the IC50 is the midpoint of a concentration-inhibition curve.

For `CN(C)CC/N=C1\C=C(O)c2oc(-c3ccccc3)nc2C1=O`, the IC50 in assay [1] was 230 nM; in the assay on MIA PaCa-2 it was 150 nM; with DU-145 it was 210 nM.
Consider `CN(C)CC/N=C1\C=C(O)c2nc(-c3ccccc3)oc2C1=O`, for which the values for the IC50 (in assay [1]; in the assay with MIA PaCa-2; in the assay on DU-145) were 230 nM, 150 nM and 210 nM, respectively.
Take `Cc1nc2c(s1)C(O)=C/C(=N\CCN(C)C)C2=O`: the 50% inhibitory concentration (IC50) turned out to be 150 nM in assay [1], 180 nM in the assay on MIA PaCa-2 and 110 nM in the assay on DU-145.
For the compound `CN(C)CC/N=C1\C=C(O)c2cn(-c3ccccc3)nc2C1=O`, the 50% inhibitory concentration (IC50) in assay [1] is 12000 nM.
Take `O=C1C(Cl)=C(NCCN2CCOCC2)C(=O)c2ncccc21`: the half-maximal inhibitory concentration (IC50) with MIA PaCa-2 stood at 2500 nM; in the assay on DU-145, 2300 nM.
As to `CN(C)CC/N=C1\C=C(O)c2[nH]c(-c3ccccc3)nc2C1=O`, the figures for the half-inhibitory concentration (IC50) (in assay [1]; in the assay with MIA PaCa-2; in the assay on DU-145) were 17000 nM, 12000 nM and > 10000 nM, respectively.
In the same order, the values of `CCc1nc2c([nH]1)C(=O)/C(=N/CCN(C)C)C=C2O` are 12000 nM, 18000 nM and > 10000 nM.
In the same order, the values of `CCc1nc2c(o1)C(=O)C(NCCN(C)C)=CC2=O` are 130 nM, 440 nM and 220 nM.
On to `CN(C)CC/N=C1\C=C(O)c2nn(-c3ccccc3)cc2C1=O`, for which the IC50 in assay [1] is 12000 nM.
For the compound `CC1=CC(=O)c2ccccc2C1=O` [MENADIONE], the results for the IC50 in the assay on MIA PaCa-2 and with DU-145 were 6200 nM and 11000 nM, respectively.
As for `CCc1nc2c(o1)C(O)=C/C(=N\CCN(C)C)C2=O`, the IC50 in assay [1] worked out at 130 nM; in the assay with MIA PaCa-2 it was 440 nM; in the assay on DU-145, 220 nM.
In the case of `CN(C)CC/N=C1\C=C(O)c2cn(C)cc2C1=O`, the half-inhibitory concentration (IC50) in assay [1] came to 81000 nM.
